Measured values as given in ChEMBL document CHEMBL3632558, “Synthesis, antimycobacterial and antibacterial activity of l-[(1R,2S)-2-fluorocyclopropyl]naphthyridone derivatives containing an oxime-functionalized pyrrolidine moiety” (2015).
≈ marks a conversion by molar mass, not a printed value.

Columns and labels:
Format in all cases: functional
[1] = test system: Staphylococcus epidermidis; test: Antibacterial activity against methicillin-sensitive Staphylococcus epidermidis 14-2 after 18 to 24 hrs
Method in brief: (§1)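 MIC by standard NCCLS reference procedure (M100-S11); lowest concentration of compound inhibiting visible bacterial growth after incubation at 35 °C for 18–24 h, read as complete inhibition of growth. Ciprofloxacin, levofloxacin and moxifloxacin run alongside as reference agents.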

Streptococcus pneumoniae = test: Antibacterial activity against Streptococcus pneumoniae ATCC 19615 after 18 to 24 hrs; method in brief: as §1
Klebsiella pneumoniae [2] = test: Antibacterial activity against ESBL-positive Klebsiella pneumoniae 14-18 after 18 to 24 hrs; method in brief: as §1
Enterococcus faecalis [3] = test: Antibacterial activity against Enterococcus faecalis 14-2 after 18 to 24 hrs; method in brief: as §1
Klebsiella pneumoniae [4] = test: Antibacterial activity against Klebsiella pneumoniae 14-1 after 18 to 24 hrs; method in brief: as §1
Staphylococcus aureus [5] = test: Antibacterial activity against methicillin-sensitive Staphylococcus aureus 14-3 after 18 to 24 hrs; method in brief: as §1
Escherichia coli [6] = test: Antibacterial activity against ESBL-positive Escherichia coli 14-1 after 18 to 24 hrs; method in brief: as §1
Klebsiella pneumoniae [7] = test: Antibacterial activity against Klebsiella pneumoniae 14-2 after 18 to 24 hrs; method in brief: as §1
Staphylococcus aureus [8] = test: Antibacterial activity against methicillin-sensitive Staphylococcus aureus 14-4 after 18 to 24 hrs; method in brief: as §1
Pseudomonas aeruginosa [9] = test: Antibacterial activity against Pseudomonas aeruginosa 14-14 after 18 to 24 hrs; method in brief: as §1
Pseudomonas aeruginosa [10] = test: Antibacterial activity against Pseudomonas aeruginosa 14-16 after 18 to 24 hrs; method in brief: as §1
Enterococcus faecalis [11] = test: Antibacterial activity against Enterococcus faecalis 14-1 after 18 to 24 hrs; method in brief: as §1
Staphylococcus aureus [12] = test: Antibacterial activity against methicillin-resistant Staphylococcus aureus 14-5 after 18 to 24 hrs
Escherichia coli [13] = test: Antibacterial activity against ESBL-positive Escherichia coli 14-2 after 18 to 24 hrs; method in brief: as §1
Staphylococcus aureus [14] = test: Antibacterial activity against methicillin-sensitive Staphylococcus aureus 14-1 after 18 to 24 hrs; method in brief: as §1
Pseudomonas aeruginosa [15] = test: Antibacterial activity against Pseudomonas aeruginosa 14-19 after 18 to 24 hrs; method in brief: as §1
Klebsiella pneumoniae [16] = test: Antibacterial activity against ESBL-positive Klebsiella pneumoniae 14-19 after 18 to 24 hrs; method in brief: as §1
Escherichia coli [17] = test: Antibacterial activity against Escherichia coli 14-2 after 18 to 24 hrs; method in brief: as §1
Enterococcus faecium [18] = test: Antibacterial activity against Enterococcus faecium 14-5 after 18 to 24 hrs; method in brief: as §1
[19] = test system: Staphylococcus epidermidis; test: Antibacterial activity against methicillin-resistant Staphylococcus epidermidis 14-39 after 18 to 24 hrs
Staphylococcus aureus [20] = test: Antibacterial activity against Staphylococcus aureus CMCC 26003 after 18 to 24 hrs; method in brief: as §1
Klebsiella pneumoniae [21] = test: Antibacterial activity against Klebsiella pneumoniae 14-3 after 18 to 24 hrs; method in brief: as §1
Klebsiella pneumoniae [22] = test: Antibacterial activity against ESBL-positive Klebsiella pneumoniae 14-17 after 18 to 24 hrs; method in brief: as §1
Escherichia coli [23] = test: Antibacterial activity against Escherichia coli 14-1 after 18 to 24 hrs; method in brief: as §1
[24] = test system: Mycobacterium tuberculosis; test: Antimycobacterial activity against Mycobacterium tuberculosis H37Rv ATCC 27294 by alamar blue assay
Method in brief: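 Microplate Alamar Blue Assay; MIC is the lowest concentration giving ≥90% reduction in fluorescence relative to the mean of replicate bacterium-only controls. MDR strain 6133 is resistant to isoniazid and rifampicin.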

[25] = test system: Staphylococcus epidermidis; test: Antibacterial activity against methicillin-resistant Staphylococcus epidermidis 14-37 after 18 to 24 hrs
Enterococcus faecium [26] = test: Antibacterial activity against Enterococcus faecium 14-6 after 18 to 24 hrs; method in brief: as §1
Pseudomonas aeruginosa [27] = test: Antibacterial activity against Pseudomonas aeruginosa 14-15 after 18 to 24 hrs; method in brief: as §1
Pseudomonas aeruginosa [28] = test: Antibacterial activity against Pseudomonas aeruginosa ATCC 27853 after 18 to 24 hrs; method in brief: as §1
[29] = test system: Staphylococcus epidermidis; test: Antibacterial activity against methicillin-resistant Staphylococcus epidermidis 14-22 after 18 to 24 hrs
Pseudomonas aeruginosa [30] = test: Antibacterial activity against Pseudomonas aeruginosa 14-9 after 18 to 24 hrs; method in brief: as §1
Staphylococcus aureus [31] = test: Antibacterial activity against methicillin-sensitive Staphylococcus aureus 14-2 after 18 to 24 hrs; method in brief: as §1
Escherichia coli [32] = test: Antibacterial activity against Escherichia coli ATCC 25922 after 18 to 24 hrs; method in brief: as §1
Staphylococcus aureus [33] = test: Antibacterial activity against methicillin-resistant Staphylococcus aureus 14-4 after 18 to 24 hrs
Klebsiella pneumoniae [34] = test: Antibacterial activity against Klebsiella pneumoniae 14-4 after 18 to 24 hrs; method in brief: as §1
Enterococcus faecium [35] = test: Antibacterial activity against Enterococcus faecium 14-2 after 18 to 24 hrs; method in brief: as §1
[36] = test system: Staphylococcus epidermidis; test: Antibacterial activity against methicillin-resistant Staphylococcus epidermidis 14-21 after 18 to 24 hrs
Enterococcus faecium [37] = test: Antibacterial activity against Enterococcus faecium 14-1 after 18 to 24 hrs; method in brief: as §1

Row | Structure (SMILES) | MIC [1] [µg/mL] | MIC (Streptococcus pneumoniae) [µg/mL] | MIC (Klebsiella pneumoniae [2]) [µg/mL] | MIC (Enterococcus faecalis [3]) [µg/mL] | MIC (Klebsiella pneumoniae [4]) [µg/mL] | MIC (Staphylococcus aureus [5]) [µg/mL] | MIC (Escherichia coli [6]) [µg/mL] | MIC (Klebsiella pneumoniae [7]) [µg/mL] | MIC (Staphylococcus aureus [8]) [µg/mL] | MIC (Pseudomonas aeruginosa [9]) [µg/mL] | MIC (Pseudomonas aeruginosa [10]) [µg/mL] | MIC (Enterococcus faecalis [11]) [µg/mL] | MIC (Staphylococcus aureus [12]) [µg/mL] | MIC (Escherichia coli [13]) [µg/mL] | MIC (Staphylococcus aureus [14]) [µg/mL] | MIC (Pseudomonas aeruginosa [15]) [µg/mL] | MIC (Klebsiella pneumoniae [16]) [µg/mL] | MIC (Escherichia coli [17]) [µg/mL] | MIC (Enterococcus faecium [18]) [µg/mL] | MIC [19] [µg/mL] | further results
1 | COc1ccc(CO/N=C2\CN(c3nc4c(cc3F)c(=O)c(C(=O)O)cn4[C@@H]3C[C@@H]3F)CC2CN)cc1 (some centres undefined) | 32 (≈ 62.3 µM) | 0.015 (≈ 0.0292 µM) | 8 (≈ 15.6 µM) | < 0.008 | 128 (≈ 249 µM) | 0.015 (≈ 0.0292 µM) | < 0.008 | 128 (≈ 249 µM) | 0.03 (≈ 0.0584 µM) | 8 (≈ 15.6 µM) | 8 (≈ 15.6 µM) | 32 (≈ 62.3 µM) | 8 (≈ 15.6 µM) | 64 (≈ 125 µM) | 2 (≈ 3.89 µM) | 16 (≈ 31.2 µM) | 128 (≈ 249 µM) | 32 (≈ 62.3 µM) | 8 (≈ 15.6 µM) | 8 (≈ 15.6 µM) | MIC (Staphylococcus aureus [20]): < 0.008 µg/mL; MIC (Klebsiella pneumoniae [21]): 128 µg/mL (≈ 249 µM); MIC (Klebsiella pneumoniae [22]): 8 µg/mL (≈ 15.6 µM); MIC (Escherichia coli [23]): 32 µg/mL (≈ 62.3 µM); MIC90 [24]: 0.353 µg/mL (≈ 0.687 µM); MIC [25]: 16 µg/mL (≈ 31.2 µM); MIC (Enterococcus faecium [26]): 8 µg/mL (≈ 15.6 µM); MIC (Pseudomonas aeruginosa [27]): 16 µg/mL (≈ 31.2 µM); MIC (Pseudomonas aeruginosa [28]): 4 µg/mL (≈ 7.79 µM); MIC [29]: 4 µg/mL (≈ 7.79 µM); MIC (Pseudomonas aeruginosa [30]): 8 µg/mL (≈ 15.6 µM); MIC (Staphylococcus aureus [31]): < 0.008 µg/mL; MIC (Escherichia coli [32]): < 0.008 µg/mL; MIC (Staphylococcus aureus [33]): 16 µg/mL (≈ 31.2 µM); MIC (Klebsiella pneumoniae [34]): 128 µg/mL (≈ 249 µM); MIC (Enterococcus faecium [35]): 2 µg/mL (≈ 3.89 µM); MIC [36]: 4 µg/mL (≈ 7.79 µM); MIC (Enterococcus faecium [37]): 2 µg/mL (≈ 3.89 µM)
2 | NCC1CN(c2nc3c(cc2F)c(=O)c(C(=O)O)cn3[C@@H]2C[C@@H]2F)C/C1=N\OCc1ccc(OC(F)(F)F)cc1 (some centres undefined) | 16 (≈ 28.2 µM) | 0.015 (≈ 0.0264 µM) | 32 (≈ 56.4 µM) | 0.5 (≈ 0.881 µM) | 128 (≈ 226 µM) | 0.015 (≈ 0.0264 µM) | 8 (≈ 14.1 µM) | 128 (≈ 226 µM) | 0.06 (≈ 0.106 µM) | 32 (≈ 56.4 µM) | 32 (≈ 56.4 µM) | 32 (≈ 56.4 µM) | 4 (≈ 7.05 µM) | 128 (≈ 226 µM) | 4 (≈ 7.05 µM) | 16 (≈ 28.2 µM) | 128 (≈ 226 µM) | 128 (≈ 226 µM) | 8 (≈ 14.1 µM) | 8 (≈ 14.1 µM) | MIC (Staphylococcus aureus [20]): < 0.008 µg/mL; MIC (Klebsiella pneumoniae [21]): 128 µg/mL (≈ 226 µM); MIC (Klebsiella pneumoniae [22]): 32 µg/mL (≈ 56.4 µM); MIC (Escherichia coli [23]): 128 µg/mL (≈ 226 µM); MIC90 [24]: 0.987 µg/mL (≈ 1.74 µM); MIC [25]: 8 µg/mL (≈ 14.1 µM); MIC (Enterococcus faecium [26]): 4 µg/mL (≈ 7.05 µM); MIC (Pseudomonas aeruginosa [27]): 32 µg/mL (≈ 56.4 µM); MIC (Pseudomonas aeruginosa [28]): 16 µg/mL (≈ 28.2 µM); MIC [29]: 8 µg/mL (≈ 14.1 µM); MIC (Pseudomonas aeruginosa [30]): 16 µg/mL (≈ 28.2 µM); MIC (Staphylococcus aureus [31]): 0.03 µg/mL (≈ 0.0529 µM); MIC (Escherichia coli [32]): 2 µg/mL (≈ 3.52 µM); MIC (Staphylococcus aureus [33]): 16 µg/mL (≈ 28.2 µM); MIC (Klebsiella pneumoniae [34]): 128 µg/mL (≈ 226 µM); MIC (Enterococcus faecium [35]): 4 µg/mL (≈ 7.05 µM); MIC [36]: 8 µg/mL (≈ 14.1 µM); MIC (Enterococcus faecium [37]): 4 µg/mL (≈ 7.05 µM)
3 | COc1cccc(CO/N=C2\CN(c3nc4c(cc3F)c(=O)c(C(=O)O)cn4[C@@H]3C[C@@H]3F)CC2CN)c1OC (some centres undefined) | 32 (≈ 58.9 µM) | 0.03 (≈ 0.0552 µM) | 16 (≈ 29.4 µM) | 0.015 (≈ 0.0276 µM) | 128 (≈ 235 µM) | < 0.008 | 32 (≈ 58.9 µM) | 128 (≈ 235 µM) | 0.015 (≈ 0.0276 µM) | 16 (≈ 29.4 µM) | 16 (≈ 29.4 µM) | 64 (≈ 118 µM) | 2 (≈ 3.68 µM) | 128 (≈ 235 µM) | 4 (≈ 7.36 µM) | 16 (≈ 29.4 µM) | 128 (≈ 235 µM) | 128 (≈ 235 µM) | 4 (≈ 7.36 µM) | 16 (≈ 29.4 µM) | MIC (Staphylococcus aureus [20]): < 0.008 µg/mL; MIC (Klebsiella pneumoniae [21]): 64 µg/mL (≈ 118 µM); MIC (Klebsiella pneumoniae [22]): 128 µg/mL (≈ 235 µM); MIC (Escherichia coli [23]): 2 µg/mL (≈ 3.68 µM); MIC90 [24]: 0.376 µg/mL (≈ 0.692 µM); MIC [25]: 16 µg/mL (≈ 29.4 µM); MIC (Enterococcus faecium [26]): 16 µg/mL (≈ 29.4 µM); MIC (Pseudomonas aeruginosa [27]): 16 µg/mL (≈ 29.4 µM); MIC (Pseudomonas aeruginosa [28]): 2 µg/mL (≈ 3.68 µM); MIC [29]: 1 µg/mL (≈ 1.84 µM); MIC (Pseudomonas aeruginosa [30]): 8 µg/mL (≈ 14.7 µM); MIC (Staphylococcus aureus [31]): < 0.008 µg/mL; MIC (Escherichia coli [32]): 0.03 µg/mL (≈ 0.0552 µM); MIC (Staphylococcus aureus [33]): 16 µg/mL (≈ 29.4 µM); MIC (Klebsiella pneumoniae [34]): 128 µg/mL (≈ 235 µM); MIC (Enterococcus faecium [35]): 1 µg/mL (≈ 1.84 µM); MIC [36]: 2 µg/mL (≈ 3.68 µM); MIC (Enterococcus faecium [37]): 1 µg/mL (≈ 1.84 µM)
